Experimental data pooled from the literature.
Each line is one published result; the experiments were not run side by side.
Effect on: metabolic stability
Species: rat

NCc1ccc(-c2nn(Cc3ccccc3)c3ccccc23)o1
half-life (liver microsomes; 1 µM, pH 7.4): > 30 min

Cc1[nH]c(C)c(S(=O)(=O)Nc2ccc(C(F)(F)F)c(Cl)c2Cl)c1C(=O)N1CCC(F)(F)C1
half-life (liver microsomes): 32 min

N#Cc1ccc(C[C@H](Nc2c(Nc3ccc(F)cc3)c(=O)c2=O)C(=O)N2CCc3ccccc32)cc1
half-life (liver microsomes; 10 µM, pH 7.4): 20 min

NCc1ccc(-c2nn(Cc3ccncc3)c3ccccc23)o1
half-life (liver microsomes; 1 µM, pH 7.4): ~17 min

N#Cc1ccc(C[C@H](Nc2nnc(-c3ccc(Br)cc3)s2)C(=O)N2CCc3ccccc32)cc1
half-life (liver microsomes; 10 µM, pH 7.4): 15 min

O=C1CCC(N2Cc3cc(C4CCN(Cc5ccccc5)CC4)ccc3C2=O)C(=O)N1 (stereo not shown)
half-life (liver microsomes; 1 µM): > 60 min

Cc1[nH]c(C)c(S(=O)(=O)Nc2ccc(C(F)(F)F)c(Cl)c2)c1C(=O)N1CCC(F)(F)C1
half-life (liver microsomes): 8 min

N#Cc1ccc(C[C@H](Nc2c(Nc3ccc(Br)cc3)c(=O)c2=O)C(=O)N2CCc3ccccc32)cc1
half-life (liver microsomes; 10 µM, pH 7.4): 38 min

C=CCn1c(=O)c2cnc(Nc3ccc(N4CCN(C)CC4)cc3)nc2n1-c1ccc2c(n1)[C@@](O)(CC)CC2
half-life (hepatocytes): 175 min

OCc1ccc(-c2nn(Cc3ccccn3)c3cccnc23)o1
half-life (liver microsomes; 1 µM, pH 7.4): > 30 min

N#Cc1ccc(C[C@H](Nc2nnc(-c3ccc(F)cc3)s2)C(=O)N2CCc3ccccc32)cc1
half-life (liver microsomes; 10 µM, pH 7.4): 19.3 min

COc1ncccc1Cn1nc(-c2ccc(CO)o2)c2ccccc21
half-life (liver microsomes; 1 µM, pH 7.4): 6 min

COc1ccc(Cn2cc(CO[C@@H]3O[C@H]4[C@H](OC[C@H]4O)[C@H]3O)nn2)cc1
half-life (liver microsomes): 120 min
